Calls of active or inactive are those of the source. The calls are words filed in the database; no cut-off is given here.
How the values were obtained:
[1] = biological target: T1, D(2) dopamine receptor (Homo sapiens, UniProt P14416); assay: Displacement of [3H]spiperone from human Dopamine receptor D2 isoform long expressed in HEK293 cells at 10 uM; type: cell-based
How it was run: (§1)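 Whole HEK293 cells expressing hD5 or hD2L were suspended in 50 mM Tris-HCl, 5 mM MgCl2, pH 7.4, with [3H]SCH 23390 (D5) or [3H]spiperone (D2) and run in triplicate for 1.5 h at 27 °C. Samples were filtered on PEI-treated filtermats and counted by scintillation. Non-specific binding was set with fluphenazine 100 µM (D5) or haloperidol 10 µM (D2). The value is % change in bound radioactivity.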

[2] = Displacement of [3H]spiperone from human Dopamine D4.4 receptor expressed in CHO cells at 10 uM; type: cell-based
[3] = biological target: T2, D(1B) dopamine receptor (Homo sapiens, UniProt P21918); assay: Displacement of [3H]SCH 23390 from human Dopamine D5 receptor expressed in HEK293 cells at 10 uM; type: cell-based; how it was run: as §1
[4] = biological target: T1, D(2) dopamine receptor; assay: Displacement of [3H]Spiperone from human Dopamine receptor D2 isoform long expressed in HEK293 cells; type: cell-based
How it was run: (§2)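 [3H]Spiperone competition on whole-cell suspensions (D2L in HEK293, D4.4 in CHO) in Tris-HCl 50 mM/MgCl2 5 mM pH 7.4, 1.5 h at 27 °C. Non-specific binding defined with 10 µM haloperidol. Filtration over PEI-treated filtermat, scintillation counting. At least two independent triplicate experiments; nonlinear fit IC50 converted to Ki by Cheng-Prusoff.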

[5] = biological target: D(3) dopamine receptor (Homo sapiens, UniProt P35462); assay: Displacement of [3H]spiperone from human Dopamine D3 receptor expressed in CHO cells; type: cell-based
[6] = Displacement of [3H]spiperone from human Dopamine D4.4 receptor expressed in CHO cells; type: cell-based; how it was run: as §2
[7] = biological target: T2, D(1B) dopamine receptor; assay: Displacement of [3H]SCH 23390 from human Dopamine D5 receptor expressed in HEK293
How it was run: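 Whole HEK293 cell suspension in 5 mM MgCl2/50 mM Tris-HCl pH 7.4, incubated with [3H]SCH 23390 for 1.5 h at 27 °C. Fluphenazine 100 µM defined non-specific binding. Separation by filtration over polyethyleneimine-treated filters, then scintillation counting. At least two independent experiments, each in triplicate; Ki from IC50 by Cheng-Prusoff.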

[8] = biological target: T1, D(2) dopamine receptor; assay: Antagonist activity at human Dopamine receptor D2 isoform long expressed in HEK293 cells assessed as change in quinpirole-induced intracellular calcium response at 10 uM; type: functional, cell-based; design: scale not given: the % may be the effect or the level left
How it was run: (§3)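 HEK293 cells stably expressing hD2L or hD5 were loaded with Oregon Green 488 BAPTA-1/AM for 45 min at 37 °C and resuspended in Krebs-Hepes buffer at pH 7.4. Cells were preincubated with compound for 30 min at 37 °C, then given standard agonist at 1 µM final (quinpirole for D2, SKF 38393 for D5). Fluorescence (ex 485, em 520 nm) was read for 30 s; the value is % change of the agonist-induced signal.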

[9] = biological target: T1, D(2) dopamine receptor; assay: Antagonist activity at human Dopamine receptor D2 isoform long expressed in HEK293 cells assessed as change in quinpirole-induced intracellular calcium response; type: functional, cell-based
How it was run: (§4)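 Intact HEK293 cells stably expressing the receptor, loaded with Oregon Green 488 BAPTA-1/AM plus Pluronic F-127 for 45 min at 37 °C, then suspended in Krebs-Hepes buffer pH 7.4. Fluorescence ex 485/em 520 nm read over 30 s. IC50 by four-parameter fit; Ki via modified Cheng-Prusoff.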

[10] = biological target: T2, D(1B) dopamine receptor; assay: Antagonist activity at human Dopamine D5 receptor in HEK293 cells assessed as change in SKF 38393-induced intracellular calcium response at 10 uM; type: functional, cell-based; design: scale not given: the % may be the effect or the level left; how it was run: as §3
[11] = biological target: T2, D(1B) dopamine receptor; assay: Antagonist activity at human Dopamine D5 receptor in HEK293 cells assessed as change in SKF 38393-induced intracellular calcium response; type: functional, cell-based; how it was run: as §4
[12] = organism: Homo sapiens; assay: Selectivity for human dopamine D4.4 receptor over human dopamine receptor D2 isoform long
[13] = organism: Homo sapiens; assay: Selectivity for human dopamine D4.4 receptor over human dopamine D3 receptor
[14] = organism: Homo sapiens; assay: Selectivity for human dopamine D4.4 receptor over human dopamine D5 receptor

T2 sequence (P21918 whole entry, canonical isoform): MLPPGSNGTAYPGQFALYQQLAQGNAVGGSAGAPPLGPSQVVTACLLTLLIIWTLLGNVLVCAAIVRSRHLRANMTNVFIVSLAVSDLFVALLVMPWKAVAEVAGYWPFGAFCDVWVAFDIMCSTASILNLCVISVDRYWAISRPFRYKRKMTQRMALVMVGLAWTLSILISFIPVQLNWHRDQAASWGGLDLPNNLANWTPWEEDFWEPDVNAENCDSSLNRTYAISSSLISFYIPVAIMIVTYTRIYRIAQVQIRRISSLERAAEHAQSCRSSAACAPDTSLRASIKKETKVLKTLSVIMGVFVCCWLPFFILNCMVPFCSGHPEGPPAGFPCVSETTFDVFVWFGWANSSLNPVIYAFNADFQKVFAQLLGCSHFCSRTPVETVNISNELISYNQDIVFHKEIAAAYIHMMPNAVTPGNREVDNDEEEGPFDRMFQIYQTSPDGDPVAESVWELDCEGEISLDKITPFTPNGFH
T1 sequence (P14416 whole entry, canonical isoform): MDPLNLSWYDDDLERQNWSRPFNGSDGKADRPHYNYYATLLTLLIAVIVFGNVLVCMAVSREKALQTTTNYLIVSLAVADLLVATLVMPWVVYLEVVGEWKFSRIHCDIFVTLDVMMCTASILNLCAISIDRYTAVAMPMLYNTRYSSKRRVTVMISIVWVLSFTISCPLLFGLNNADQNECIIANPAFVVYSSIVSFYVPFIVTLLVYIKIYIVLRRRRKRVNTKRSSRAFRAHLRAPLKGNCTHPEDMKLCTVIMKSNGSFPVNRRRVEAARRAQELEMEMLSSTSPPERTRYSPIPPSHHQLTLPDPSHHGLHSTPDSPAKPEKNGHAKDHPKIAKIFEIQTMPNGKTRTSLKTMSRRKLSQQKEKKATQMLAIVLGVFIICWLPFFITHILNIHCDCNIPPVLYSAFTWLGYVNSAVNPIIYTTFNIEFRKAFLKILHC
D(3) dopamine receptor, sequence (P35462 whole entry): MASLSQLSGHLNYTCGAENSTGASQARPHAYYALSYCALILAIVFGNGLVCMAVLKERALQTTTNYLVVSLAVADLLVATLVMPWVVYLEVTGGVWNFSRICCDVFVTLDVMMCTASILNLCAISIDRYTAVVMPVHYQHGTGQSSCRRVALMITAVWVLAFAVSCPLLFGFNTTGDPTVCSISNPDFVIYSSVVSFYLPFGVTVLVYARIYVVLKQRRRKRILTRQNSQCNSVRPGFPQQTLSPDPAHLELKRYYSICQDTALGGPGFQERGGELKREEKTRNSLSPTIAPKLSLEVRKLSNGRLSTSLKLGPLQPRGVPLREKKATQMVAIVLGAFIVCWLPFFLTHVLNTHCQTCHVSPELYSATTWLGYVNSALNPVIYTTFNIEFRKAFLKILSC

Row | SMILES | Activity [1] [%] | Activity [2] [%] | Activity [3] [%] | Ki [4] [nM] | Ki [5] [nM] | Ki [6] [nM] | Ki [7] [nM] | Activity [8] [%] | Ki [9] [nM] | Activity [10] [%] | Activity [11] | Selectivity ratio [12] | Selectivity ratio [13] | Selectivity ratio [14] | Ki [11]
1 | O=C1Cc2ccccc2N1CCCCN1CCN(c2ccc(Cl)cc2)CC1 | 106 | 101 | 93 | 1750 | 1200 | 0.04 | 202 | -28 | 375 | 8 | inactive | > 43000 | > 30000 | > 5000 | 
2 | O=C1c2ccccc2CN1CCCCN1CCN(c2cccc(C(F)(F)F)c2)CC1 | 106 | 95 | 99 | 387 | 14 | 368 | 80.8 | -53 | 26 | 41 | inactive |  |  |  | 
3 | COc1ccccc1N1CCN(CCCCn2cnc3ccccc3c2=O)CC1 | 105 |  |  | 184 |  |  |  | -58 | 1.2 |  |  |  |  |  | 
4 | O=C1c2ccccc2S(=O)(=O)N1CCCCN1CCN(c2ccc(Cl)cc2)CC1 | 99 | 101 | 87 | 177 | 287 | 36 | 230 | -24 | > 10000 | 4 | inactive |  |  |  | 
5 | O=c1c2ccccc2ncn1CCCCN1CCN(c2cccc(C(F)(F)F)c2)CC1 | 107 | 98 | 76 | 73 | 102 | 185 | 1700 | -38 | > 10000 | 9 | inactive |  |  |  | 
6 | O=C1c2ccccc2CN1CCCCN1CCN(c2ccc(Cl)cc2)CC1 | 105 | 91 | 100 | 760 | 660 | 142 | 33.6 | -7 | > 10000 | 21 | inactive |  |  |  | 
7 | O=c1c2ccccc2ncn1CCCCN1CCN(c2ccc(Cl)cc2)CC1 | 100 | 102 | 76 | 140 | 1780 | 158 | 507 | -44 | > 10000 | 5 |  |  |  |  | Not Active
8 | O=C1c2ccccc2S(=O)(=O)N1CCCCN1CCN(c2cccc(C(F)(F)F)c2)CC1 | 100 | 54 | 89 | 113 | 107 | > 10000 | 1760 | -44 | > 10000 | 8 | inactive |  |  |  | 
9 | O=C1Cc2ccccc2N1CCCCN1CCN(c2cccc(C(F)(F)F)c2)CC1 | 105 | 96 | 93 | 323 | 247 | 28 | 190 | -55 | 416 | 26 | inactive |  |  |  | 
